Data published in ChEMBL document CHEMBL2093137, “WHO-TDR NTD Screening”.
≈ marks a conversion by molar mass, not a printed value.

Tests used:
[1] = WHO-TDR: Cytotoxicity; format: toxicity, cell-based; conditions: human, MRC5 cells
Plasmodium falciparum K1 = test: WHO-TDR: Malaria; format: functional, organism-based, Homo sapiens; conditions: Erythrocyte
How it was run: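 Following previously published standard procedures, with a reference drug serving as positive control, compounds were tested on the Plasmodium falciparum K1 strain inside human red blood cells. The 10,000-compound diverse set came from Life Chemicals after filtering for drug-likeness and reactive groups. Potency against the parasite appears as IC50.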

Trypanosoma cruzi = test: WHO-TDR: Chagas disease; format: functional, organism-based, Homo sapiens; conditions: MRC5
How it was run: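 Following previously published standard procedures, with a reference drug as positive control, a whole-organism assay was run on Trypanosoma cruzi Tulahuen CL2 beta-galactosidase strain amastigotes inside MRC-5SV2 human lung fibroblast host cells. The 10,000 compounds tested formed a diverse Life Chemicals library filtered for drug-likeness and reactive groups. Results are expressed as IC50 for antiparasitic potency.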

[2] = test system: Trypanosoma brucei brucei; test: WHO-TDR: Human African Trypanosomiasis (HAT); format: functional, organism-based; conditions: Squib-427
How it was run: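 Bloodstream forms of the Trypanosoma brucei Squib 427 strain were tested in a whole-organism screen with a diverse library from Life Chemicals of 10,000 compounds. Before screening, the library was filtered for drug-likeness and for reactive groups. The assay used previously published standard procedures and included reference drugs as positive controls. Potency against the parasite is expressed as IC50.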

Leishmania infantum = test: WHO-TDR: Leishmaniasis; format: functional, organism-based, Mus musculus; conditions: Macrophage
How it was run: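 Following previously published standard procedures, a whole-organism screen was run on Leishmania infantum MHOM/MA(BE)/67 amastigotes within murine peritoneal macrophages, with a reference drug as positive control. The 10,000 compounds tested formed a diverse Life Chemicals library filtered for drug-likeness and reactive groups. Potency against the parasite is reported as IC50.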

Schistosoma mansoni = test: WHO-TDR: Schistosomiasis; format: functional; set-up: concentration or dose not given beside the values
How it was run: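 In this whole-organism assay, larval and/or adult worms of Schistosoma mansoni (Puerto Rican strain) were exposed to compounds from a diverse Life Chemicals library of 10,000 members. A reference drug served as positive control. Activity is stated as percent inhibition and IC50.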

Brugia malayi [3] = test: (§1) WHO-TDR: Lymphatic Filariasis; format: functional; set-up: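 tested at 10 µM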
How it was run: (§2)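 In a whole-organism assay, Brugia malayi microfilariae were screened against a diverse Life Chemicals library that had been filtered for drug-likeness and reactive groups. That library comprised 10,000 compounds. Activity is expressed as percent inhibition and as IC50.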

Brugia malayi [4] = test: as §1; format: functional, organism-based; how it was run: as §2
Brugia malayi [5] = test: as §1; format: functional; set-up: concentration or dose not given beside the values; how it was run: as §2; remark: listed apart in the source
Onchocerca lienalis = test: WHO-TDR: Onchocerciasis; format: functional; set-up: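 at 12.5 µM on microfilariae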
How it was run: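 Microfilariae of Onchocerca ochengi or Onchocerca lienalis, animal pathogens standing in for the human parasite, were exposed to compounds in a whole-organism screen. The compounds came from a 10,000-compound diverse Life Chemicals library filtered for drug-likeness and reactive groups. Results are expressed as percent inhibition and IC50.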

Row | SMILES | IC50 [1] [µg/mL] | IC50 (Plasmodium falciparum K1) [µg/mL] | IC50 (Trypanosoma cruzi) [µg/mL] | IC50 [2] [µg/mL] | IC50 (Leishmania infantum) [µg/mL] | % Inhibition (Schistosoma mansoni) [%] | % Inhibition (Brugia malayi [3]) [%] | IC50 (Brugia malayi [4]) [µM] | % Inhibition (Brugia malayi [5]) [%] | % Inhibition (Onchocerca lienalis) [%]
1 | Cc1c(Cl)ccc2sc(NC(=O)c3ccc(S(=O)(=O)N4CC(C)CC(C)C4)cc3)nc12 (stereo not given) | > 14.3 | > 14.3 | > 14.3 | > 15.3 | 4.64 (≈ 9.71 µM) | 0 | 100 | 1.07 | 80 | –
2 | CCCCc1ccc(NC(=O)CSc2cn(CC)c3ccccc23)cc1 | > 11 | > 11 | 2.93 (≈ 7.99 µM) | 3.56 (≈ 9.71 µM) | > 11 | 0 | 100 | 3.54 | 0 | –
3 | COc1ccc(NC(=O)c2oc3ccccc3c2NC(=O)c2cccc(Cl)c2)c(OC)c1 | > 13.5 | > 13.5 | > 13.5 | > 13.5 | > 13.5 | 25 | 100 | 4.49 | 0 | –
4 | O=C(Nc1nc2c(F)cc(F)cc2s1)c1nc2ccccc2s1 | > 10.4 | > 10.4 | > 10.4 | > 11.1 | > 10.4 | 0 | 100 | 3.27 | 50 | –
5 | CC(C)c1ccc2nc(Nc3nc4ccc(S(C)(=O)=O)cc4s3)sc2c1 | > 12.1 | > 12.1 | > 12.1 | > 12.1 | 3.92 (≈ 9.71 µM) | 0 | 100 | 4.95 | 25 | –
6 | Fc1cccc2sc(Nc3nc4c(s3)CCCC4)nc12 | > 9.16 | > 9.16 | > 9.16 | > 9.16 | > 9.16 | 0 | 100 | 4.36 | 50 | –
7 | Cc1cc(C)c2sc(NC(=O)c3nc4ccccc4s3)nc2c1 | > 10.2 | > 10.2 | > 10.2 | > 10.9 | > 10.2 | 0 | 100 | 2.5 | 25 | –
8 | COc1cccc2sc(Nc3nc4c(s3)CCCC4)nc12 | > 9.52 | > 9.52 | > 9.52 | 3.81 (≈ 12 µM) | > 9.52 | 0 | 100 | 3.44 | 50 | –
9 | CCOc1cccc2sc(Nc3nc4ccc5sc(C)nc5c4s3)nc12 | > 12 | > 12 | > 12 | > 12 | > 12 | 0 | 100 | 4.49 | 50 | –
10 | CCOC(=O)c1sc(NC(=O)C(C)Sc2ncnc3ccccc23)c(C(=O)OCC)c1C (stereo not given) | > 14.2 | > 14.2 | > 14.2 | > 14.2 | > 14.2 | 0 | 100 | 4.36 | 0 | –
11 | O=C(Nc1nc2c(Cl)ccc(Cl)c2s1)C1=COCCO1 | > 9.93 | > 9.93 | > 9.93 | > 10.6 | > 9.93 | 0 | 100 | 3.97 | 25 | –
12 | COc1cccc2c1CCN(Cc1ccc(Cl)cc1)C2=O | > 9.05 | > 9.05 | 2.48 (≈ 8.23 µM) | > 9.05 | > 9.05 | 0 | 100 | 3.54 | – | 40
13 | CS(=O)(=O)c1ccc2nc(Nc3nc4c(F)cccc4s3)sc2c1 | > 11.4 | 6.16 (≈ 16.2 µM) | > 11.4 | > 11.4 | > 11.4 | 0 | 100 | 4.49 | 25 | –
14 | CCOC(=O)c1sc(Nc2nc3c(F)cccc3s2)nc1C | > 10.1 | > 10.1 | > 10.1 | > 10.1 | 6.9 (≈ 20.4 µM) | 0 | 100 | 4.99 | 50 | –
15 | COc1ccc2nc(Nc3nc(-c4ccccn4)cs3)sc2c1 | 0.129 (≈ 0.378 µM) | 0.312 (≈ 0.915 µM) | < 0.102 | < 0.102 | 0.323 (≈ 0.949 µM) | 0 | 100 | 2.61 | 25 | –
16 | Cc1nc2ccc3nc(Nc4nc5c(F)cccc5s4)sc3c2s1 | > 11.2 | > 11.2 | > 11.2 | > 11.2 | > 11.2 | 0 | 100 | 5.21 | 50 | –
17 | COc1ccc2nc(N(CCCN(C)C)C(=O)CCCSc3ccccc3)sc2c1 | 4.06 (≈ 9.16 µM) | 3.35 (≈ 7.55 µM) | 2.53 (≈ 5.71 µM) | 0.455 (≈ 1.03 µM) | 4.66 (≈ 10.5 µM) | 0 | 0 | – | 0 | 12.34
18 | COc1cccc2sc(Nc3nnc(-c4cccs4)o3)nc12 | 1.83 (≈ 5.54 µM) | 1.25 (≈ 3.78 µM) | 0.313 (≈ 0.947 µM) | 0.346 (≈ 1.05 µM) | 3.17 (≈ 9.6 µM) | 0 | 100 | 5.09 | 50 | –
19 | CC(C)N1CCc2c(sc(NC(=O)c3sc4ccccc4c3Cl)c2C(N)=O)C1 | 4.25 (≈ 9.8 µM) | > 14.1 | 0.552 (≈ 1.27 µM) | 2.02 (≈ 4.65 µM) | 0.457 (≈ 1.05 µM) | 0 | 33.33 | – | 0 | 0
20 | CCOC(=O)c1c(NC(=O)c2cccc(C(F)(F)F)c2)sc2c1CCN(C)C2 | > 13.5 | > 13.5 | 4.8 (≈ 11.6 µM) | 0.341 (≈ 0.826 µM) | 4.84 (≈ 11.7 µM) | 0 | 33.33 | – | 0 | 0
